Data published in ChEMBL document CHEMBL3271984, “Antifungal activity of 4-substituted crotonic acid esters” (1976).
≈ marks a conversion by molar mass, not a printed value. Calls of active or inactive are those of the source. No cut-off for these calls is given here.

Experiments:
[1] = tested on: Trichophyton mentagrophytes; assay: Antifungal activity against Trichophyton mentagrophytes ATCC 9129 assessed as growth inhibition at pH 5.6 incubated for 5 days in absence of 10% beef serum; type: functional; settings: for MIC: ATCC 9129, 120 h, read-out: MIC100
In short: (§1)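 Agar dilution in Sabouraud dextrose agar at pH 5.6 or 7.0, with or without 10% beef serum. C. albicans and M. mucedo were incubated 20 h at 37°; A. niger and T. mentagrophytes 5 days at 28°. The value is the minimal µg/ml giving 100% inhibition. Steps were 1 µg/ml up to 10, 2 up to 20, then 10 up to 100 µg/ml maximum.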

Candida albicans [2] = assay: Antifungal activity against Candida albicans ATCC 10231 assessed as growth inhibition at pH 7 incubated for 20 hrs in presence of 10% beef serum; type: functional; settings: for MIC: ATCC 10231, 20 h, read-out: MIC100; in short: as §1
Candida albicans [3] = assay: Antifungal activity against Candida albicans ATCC 10231 assessed as growth inhibition at pH 5.6 incubated for 20 hrs in absence of 10% beef serum; type: functional; settings: for MIC: ATCC 10231, 20 h, read-out: MIC100; in short: as §1
Mucor mucedo [4] = assay: Antifungal activity against Mucor mucedo ATCC 7941 assessed as growth inhibition at pH 5.6 incubated for 20 hrs in presence of 10% beef serum; type: functional; settings: for MIC: ATCC 7941, 20 h, read-out: MIC100; in short: as §1
Aspergillus niger [5] = assay: Antifungal activity against Aspergillus niger ATCC 1004 assessed as growth inhibition at pH 5.6 incubated for 5 days in presence of 10% beef serum; type: functional; settings: for MIC: ATCC 1004, 120 h, read-out: MIC100; in short: as §1
[6] = tested on: Trichophyton mentagrophytes; assay: Antifungal activity against Trichophyton mentagrophytes ATCC 9129 assessed as growth inhibition at pH 7 incubated for 5 days in presence of 10% beef serum; type: functional; settings: for MIC: ATCC 9129, 120 h, read-out: MIC100; in short: as §1
Mucor mucedo [7] = assay: Antifungal activity against Mucor mucedo ATCC 7941 assessed as growth inhibition at pH 7 incubated for 20 hrs in presence of 10% beef serum; type: functional; settings: for MIC: ATCC 7941, 20 h, read-out: MIC100; in short: as §1
Mucor mucedo [8] = assay: Antifungal activity against Mucor mucedo ATCC 7941 assessed as growth inhibition at pH 5.6 incubated for 20 hrs in absence of 10% beef serum; type: functional; settings: for MIC: ATCC 7941, 20 h, read-out: MIC100; in short: as §1
Candida albicans [9] = assay: Antifungal activity against Candida albicans ATCC 10231 assessed as growth inhibition at pH 5.6 incubated for 20 hrs in presence of 10% beef serum; type: functional; settings: for MIC: ATCC 10231, 20 h, read-out: MIC100; in short: as §1
Aspergillus niger [10] = assay: Antifungal activity against Aspergillus niger ATCC 1004 assessed as growth inhibition at pH 7 incubated for 5 days in absence of 10% beef serum; type: functional; settings: for MIC: ATCC 1004, 120 h, read-out: MIC100; in short: as §1
Aspergillus niger [11] = assay: Antifungal activity against Aspergillus niger ATCC 1004 assessed as growth inhibition at pH 5.6 incubated for 5 days in absence of 10% beef serum; type: functional; settings: for MIC: ATCC 1004, 120 h, read-out: MIC100; in short: as §1
Aspergillus niger [12] = assay: Antifungal activity against Aspergillus niger ATCC 1004 assessed as growth inhibition at pH 7 incubated for 5 days in presence of 10% beef serum; type: functional; settings: for MIC: ATCC 1004, 120 h, read-out: MIC100; in short: as §1
Mucor mucedo [13] = assay: Antifungal activity against Mucor mucedo ATCC 7941 assessed as growth inhibition at pH 7 incubated for 20 hrs in absence of 10% beef serum; type: functional; settings: for MIC: ATCC 7941, 20 h, read-out: MIC100; in short: as §1
[14] = tested on: Trichophyton mentagrophytes; assay: Antifungal activity against Trichophyton mentagrophytes ATCC 9129 assessed as growth inhibition at pH 7 incubated for 5 days in absence of 10% beef serum; type: functional; settings: for MIC: ATCC 9129, 120 h, read-out: MIC100; in short: as §1
[15] = tested on: Trichophyton mentagrophytes; assay: Antifungal activity against Trichophyton mentagrophytes ATCC 9129 assessed as growth inhibition at pH 5.6 incubated for 5 days in presence of 10% beef serum; type: functional; settings: for MIC: ATCC 9129, 120 h, read-out: MIC100; in short: as §1
Candida albicans [16] = assay: Antifungal activity against Candida albicans ATCC 10231 assessed as growth inhibition at pH 7 incubated for 20 hrs in absence of 10% beef serum; type: functional; settings: for MIC: ATCC 10231, 20 h, read-out: MIC100; in short: as §1
[17] = tested on: Trichophyton mentagrophytes; assay: Antifungal activity against Trichophyton mentagrophytes ATCC 9129 incubated for 5 days; type: functional, organism-based
Aspergillus niger [18] = assay: Antifungal activity against Aspergillus niger ATCC 1004 incubated for 5 days; type: functional, organism-based
Candida albicans [19] = assay: Antifungal activity against Candida albicans ATCC 10231 incubated for 20 hrs; type: functional, organism-based
Mucor mucedo [20] = assay: Antifungal activity against Mucor mucedo ATCC 7941 incubated for 20 hrs; type: functional, organism-based

SMILES | MIC [1] [µg/mL] | MIC (Candida albicans [2]) [µg/mL] | MIC (Candida albicans [3]) [µg/mL] | MIC (Mucor mucedo [4]) [µg/mL] | MIC100 (Aspergillus niger [5]) | MIC [6] [µg/mL] | MIC (Mucor mucedo [7]) [µg/mL] | MIC (Mucor mucedo [8]) [µg/mL] | MIC (Candida albicans [9]) [µg/mL] | MIC (Aspergillus niger [10]) [µg/mL] | MIC (Aspergillus niger [11]) [µg/mL] | MIC100 (Aspergillus niger [12]) | MIC (Mucor mucedo [13]) [µg/mL] | MIC [14] [µg/mL] | MIC [15] [µg/mL] | MIC (Candida albicans [16]) [µg/mL] | other results
COC/C=C/C(=O)OC | – | – | – | – | – | – | – | – | – | – | – | – | – | – | – | – | MIC100 [1]: inactive; MIC100 (Mucor mucedo [8]): inactive
C/C=C/C(=O)OCCCCC | – | – | – | – | – | – | – | – | – | – | – | – | – | – | – | – | Activity [17]: inactive; Activity (Aspergillus niger [18]): inactive; Activity (Candida albicans [19]): inactive; Activity (Mucor mucedo [20]): inactive
C/C=C/C(=O)OCCCCCC | – | – | – | – | – | – | – | – | – | – | – | – | – | – | – | – | Activity [17]: inactive; Activity (Aspergillus niger [18]): inactive; Activity (Candida albicans [19]): inactive; Activity (Mucor mucedo [20]): inactive
COC(=O)/C=C/CF | – | – | – | – | inactive | – | – | – | – | – | – | inactive | – | – | – | – | MIC100 [1]: inactive; MIC100 (Candida albicans [2]): inactive; MIC100 (Candida albicans [3]): inactive; MIC100 (Mucor mucedo [4]): inactive; MIC100 [6]: inactive; MIC100 (Mucor mucedo [7]): inactive; MIC100 (Mucor mucedo [8]): inactive; MIC100 (Candida albicans [9]): inactive; MIC100 (Aspergillus niger [10]): inactive; MIC100 (Aspergillus niger [11]): inactive; MIC100 (Mucor mucedo [13]): inactive; MIC100 [14]: inactive; MIC100 [15]: inactive; MIC100 (Candida albicans [16]): inactive
C/C=C/C(=O)OCCC | – | – | – | – | – | – | – | – | – | – | – | – | – | – | – | – | Activity [17]: inactive; Activity (Aspergillus niger [18]): inactive; Activity (Candida albicans [19]): inactive; Activity (Mucor mucedo [20]): inactive
CCOC(=O)/C=C/CBr | < 1 | 40 | 20 (≈ 104 µM) | 7 | – | 4 | 7 | 5 (≈ 25.9 µM) | 30 | 70 (≈ 363 µM) | 80 (≈ 414 µM) | – | 6 (≈ 31.1 µM) | 2 (≈ 10.4 µM) | 2 | 30 (≈ 155 µM) | MIC (Aspergillus niger [5]): 90 µg/mL; MIC (Aspergillus niger [12]): 80 µg/mL
CCCCOC(=O)/C=C/CBr | < 1 | 40 | 16 (≈ 72.4 µM) | 4 | – | 8 | 7 | 4 (≈ 18.1 µM) | 30 | 50 (≈ 226 µM) | 60 (≈ 271 µM) | – | 4 (≈ 18.1 µM) | 3 (≈ 13.6 µM) | 4 | 30 (≈ 136 µM) | MIC (Aspergillus niger [5]): 100 µg/mL; MIC (Aspergillus niger [12]): 80 µg/mL

More lines, main results first:

MIC [1] [µg/mL] | MIC (Candida albicans [2]) [µg/mL] | MIC (Candida albicans [3]) [µg/mL] | MIC (Mucor mucedo [4]) [µg/mL] | MIC100 (Aspergillus niger [5]) | MIC [6] [µg/mL] | MIC (Mucor mucedo [7]) [µg/mL] | MIC (Mucor mucedo [8]) [µg/mL] | MIC (Candida albicans [9]) [µg/mL] | MIC (Aspergillus niger [10]) [µg/mL] | MIC (Aspergillus niger [11]) [µg/mL] | MIC100 (Aspergillus niger [12]) | MIC (Mucor mucedo [13]) [µg/mL] | MIC [14] [µg/mL] | MIC [15] [µg/mL] | MIC (Candida albicans [16]) [µg/mL] | SMILES | other results
< 1 | 50 | 20 (≈ 85.1 µM) | 14 | inactive | 10 | 30 | 3 (≈ 12.8 µM) | 50 | 70 (≈ 298 µM) | 70 (≈ 298 µM) | inactive | 14 (≈ 59.5 µM) | 2 (≈ 8.51 µM) | 4 | 30 (≈ 128 µM) | CCCCCOC(=O)/C=C/CBr | –
< 1 | 90 | 20 (≈ 80.3 µM) | 40 | inactive | 30 | 50 | 14 (≈ 56.2 µM) | 70 | – | – | inactive | 16 (≈ 64.2 µM) | 4 (≈ 16.1 µM) | 14 | 20 (≈ 80.3 µM) | CCCCCCOC(=O)/C=C/CBr | MIC100 (Aspergillus niger [10]): inactive; MIC100 (Aspergillus niger [11]): inactive
< 1 | 90 | 16 (≈ 54 µM) | 40 | inactive | 20 | 50 | 14 (≈ 47.3 µM) | 80 | – | – | inactive | 14 (≈ 47.3 µM) | 3 (≈ 10.1 µM) | 8 | 30 (≈ 101 µM) | CCCCCCOC(=O)/C=C/CI | MIC100 (Aspergillus niger [10]): inactive; MIC100 (Aspergillus niger [11]): inactive
< 1 | 20 | 10 (≈ 39.4 µM) | 5 | – | 7 | 6 | 2 (≈ 7.87 µM) | 16 | 30 (≈ 118 µM) | 30 (≈ 118 µM) | – | 3 (≈ 11.8 µM) | 2 (≈ 7.87 µM) | 3 | 12 (≈ 47.2 µM) | CCCOC(=O)/C=C/CI | MIC (Aspergillus niger [5]): 60 µg/mL; MIC (Aspergillus niger [12]): 60 µg/mL
< 1 | 50 | 5 (≈ 17.7 µM) | 9 | inactive | 10 | 12 | 4 (≈ 14.2 µM) | 40 | 30 (≈ 106 µM) | 40 (≈ 142 µM) | inactive | 3 (≈ 10.6 µM) | 2 (≈ 7.09 µM) | 4 | 12 (≈ 42.5 µM) | CCCCCOC(=O)/C=C/CI | –
